Bioassay records from PubChem BioAssay.
In the library only some 2.9% were active in any assay of this set; here they are far more common.
TRPC6 activator: activators of mouse TRPC6 channel; AID 2550; hit rate 0.13% among 310,000; HEK293-TRPC6 membrane potential dye fluorescence; hits give high values; B-score at 10 µM;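 active means B-score of the integrated fluorescence ratio above library mean plus 3 SD, and starting fluorescence ratio within library mean plus 5 SD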;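 further: higher score means more depolarization so channel activation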
TRPC4 act: TRPC4 (mouse) channel activation; HEK293 TRPC4beta/mu-opioid, Fluo4 calcium fluorescence; hits give high values; B-score at 10 µM; hit rate 0.49% among 310,000;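 active means B-score above 5 SD of library B-scores, and initial fluorescence ratio not above library mean plus 5 SD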;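 further: positive B-score marks a calcium rise read as TRPC4 activation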
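Incubation: 45 min room-temperature Fluo4 loading, 110 s read / System: HEK293 cells stably co-expressing mouse TRPC4beta and mu-opioid receptor / Signal: Fluo4 fluorescence, kinetic / Control set: buffer (low) and maximal DAMGO (high) / Measure: integrated baseline-normalised fluorescence ratio, converted to per-well B score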
TRPC6 inhibitor: inhibitors of mouse TRPC6 channel; HEK293-TRPC6, membrane potential dye, ACh-evoked depolarization; hits give low values; B-score at 10 µM; hit rate 1.1% among 310,000;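 active means B-score under library mean minus 3 SD, initial fluorescence not abnormally high, positive integrated signal ratio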;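 further: B-score derived from integrated fluorescence ratio over the kinetic read; more negative B-score means stronger inhibition of depolarization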
Kir21 block: inhibitors of mouse Kir2.1 inward-rectifier potassium channel | HEK293-Kir2.1, FluxOR thallium flux fluorescence; hits give low values | B-score at 10 µM | hit rate 0.85% among 310,000;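 active means fluorescence ratio B-score at or below minus 3 SD of library scores, with starting-brightness B-score within 2 SD, cut at about -4.2 in these data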;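 further: channel flux triggered by added potassium and thallium sulfate stimulus; B-score of peak minus minimum fluorescence over baseline after thallium stimulus; more negative B-score means stronger Kir2.1 block with less thallium influx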
Target sequence (P35561 whole entry, looked up): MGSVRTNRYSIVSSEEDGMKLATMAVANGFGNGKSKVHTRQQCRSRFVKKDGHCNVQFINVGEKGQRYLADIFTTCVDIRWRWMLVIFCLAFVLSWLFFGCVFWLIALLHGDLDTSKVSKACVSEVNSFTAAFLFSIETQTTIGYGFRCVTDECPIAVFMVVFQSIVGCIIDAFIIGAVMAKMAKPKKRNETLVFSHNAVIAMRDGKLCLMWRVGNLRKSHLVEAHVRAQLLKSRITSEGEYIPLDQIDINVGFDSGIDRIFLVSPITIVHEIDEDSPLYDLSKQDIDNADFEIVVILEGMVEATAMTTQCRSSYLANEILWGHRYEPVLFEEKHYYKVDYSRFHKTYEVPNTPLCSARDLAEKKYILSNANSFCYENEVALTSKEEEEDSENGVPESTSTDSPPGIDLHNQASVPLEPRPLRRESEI
TRPC4 potent: TRPC4 (mouse) allosteric potentiation | HEK293 TRPC4beta/mu-opioid, DAMGO EC20, Fluo-4 Ca2+ flux; hits give high values | hit rate 0.42% among 310,000 | Q9QUQ5 | B-score at 10 µM;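 active means B-score of calcium response area above 5 SD of library B-scores, with initial fluorescence ratio within 5 SD of library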
TRPC4 inh: TRPC4 (mouse) channel inhibition. Q9QUQ5. B-score at 10 µM. hit rate 0.39% among 300,000. HEK293 TRPC4beta/mu-opioid, DAMGO-evoked Fluo4 calcium flux; hits give low values;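 active means B-score over 3 SD under the library average, no early fluorescence shift, positive overall ratio signal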
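Assay system: HEK293 cells with stable TRPC4beta plus mu-opioid receptor expression. Dosing: single dose. Measured by: Fluo4 Ca2+ flux fluorescence. Also added: DAMGO in two steps, submaximal then maximal. Read-out: B score from integrated Fluo4 fluorescence ratio.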
TRPC4 spec 2: second check of whether TRPC6 inhibitors also affect mouse TRPC4. shares compounds with TRPC6 inhibitor. AID 2776. hit rate 42% among 920. inhibition, % at 10 µM. HEK293 TRPC4/MOR, membrane potential dye fluorescence; channel activated by saturating DAMGO dose;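 active means compounds whose fluorescence signal differed from control wells by over 3 SD, either direction, in both duplicate plates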
TRPC4 spec: tests whether TRPC6 inhibitors also affect mouse TRPC4. activity change, negative = inhibition, % at 10 µM. shares compounds with TRPC6 inhibitor. AID 2777. hit rate 61% among 920. HEK293 TRPC4/mu-opioid, membrane potential fluorescence;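 active means rise or fall in signal beyond 3 SD of buffer-only wells in both replicate plates, either sign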;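 further: integrated kinetic ratio of fluorescence range over baseline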
HEK293 MPD ctr 2-1: second counter-screen for TRPC6 inhibitors: parental HEK293 cells; shares compounds with TRPC6 inhibitor; parental HEK293 membrane potential dye fluorescence; maximal acetylcholine challenge after compound addition; signal change vs control, % at 10 µM; hit rate 31% among 920; AID 2779;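 active means membrane potential signal moving either way by over 3 SD of the maximum-effect control, in both duplicate plates, meaning non-specific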
HEK293 MPD ctr-1: counter-screen for TRPC6 inhibitors: effect in parental HEK293 cells | shares compounds with TRPC6 inhibitor | parental HEK293 membrane potential dye fluorescence | membrane potential signal change, % at 10 µM | hit rate 60% among 920 | AID 2780;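 active means membrane potential signal shifting up or down by more than 3 SD of buffer-only wells, on both duplicate plates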
HEK293 MPD ctr-2: checks TRPC6 modulator effects in parental HEK293 cells; membrane potential signal change, % at 10 µM; hit rate 51% among 2,400; shares compounds with TRPC6 inhibitor; membrane potential dye fluorescence; AID 488924;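 active means membrane potential signal moves up or down beyond 5 SD from buffer-only wells, on both duplicate plates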
HEK293 MPD ctr 2-2: parental HEK293 nonspecific activity of TRPC6 modulators, second screen. shares compounds with TRPC6 inhibitor. membrane potential dye fluorescence; after compound, maximal acetylcholine stimulation. inhibition, % at 10 µM. hit rate 14% among 2,400;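 active means membrane potential signal drops by more than 5 SD from the mean control signal, in both duplicate plates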
TRPC4 ctr mod: tests whether TRPC6 modulators also affect mouse TRPC4; shares compounds with TRPC6 inhibitor; HEK293 TRPC4/mu-opioid, membrane potential fluorescence; percent change from control (negative = decrease, positive = increase), % at 10 µM; hit rate 69% among 2,400; AID 488927;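 active means membrane potential signal moved up or down beyond 5 SD of buffer control wells, in both duplicate plates, actives on both sides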
TRPC4 ctr inh 2: second check of whether TRPC6 modulators also affect mouse TRPC4. shares compounds with TRPC6 inhibitor. HEK293 TRPC4/mu-opioid, membrane potential dye fluorescence; stimulated with maximal-effect DAMGO. inhibition, % at 10 µM. hit rate 55% among 2,400;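 active means drop in membrane potential signal beyond 5 SD of the control wells in both duplicate plates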;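 further: TRPC4 counter screen for TRPC6 hits run under conditions tuned for TRPC6 not TRPC4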
TRPC6 block conf: confirmation of mouse TRPC6 inhibitors; shares compounds with TRPC6 inhibitor; HEK293-TRPC6, membrane potential dye, ACh-evoked depolarization; inhibition, % at 10 µM; hit rate 43% among 3,300; AID 488960;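 active means fluorescence ratio falls more than 5 SD below the full-stimulation control mean, in both duplicate runs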;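 further: integrated fluorescence ratio of peak minus minimum over baseline after agonist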
TRPC6 act confirm: mouse TRPC6 activator confirmation | shares compounds with TRPC6 inhibitor | HEK293-TRPC6 membrane potential dye fluorescence, FDSS | activation, % at 10 µM | hit rate 11% among 2,800 | AID 488961;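 active means ratio signal rise beyond 5 SD above unstimulated control wells' mean, seen in both duplicate runs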
Hits are given with their value; 0 = inactive; - = not tested or not shown; ! = not confirmed by another sample.

SMILES	TRPC6 activator	TRPC4 act	TRPC6 inhibitor	Kir21 block	TRPC4 potent	TRPC4 inh	HEK293 MPD ctr-2	HEK293 MPD ctr 2-2	TRPC4 ctr mod	TRPC4 ctr inh 2	TRPC6 block conf	TRPC6 act confirm	others
CCN(CC)CCCOC(=O)C(c1ccccc1)c1ccccc1	0	0	-7.2	0	0	0	-	-	-	-	61%	-	TRPC4 spec 2=0;TRPC4 spec=9.6%;HEK293 MPD ctr 2-1=0;HEK293 MPD ctr-1=12%
Cc1ccccc1Nc1c(-c2ccncc2)nc2ccc(Cl)cn12	0	0	-5.78	0	0	0	0	0	-15.5%	70.0%	0	0
CCOCCCNC(=O)c1cc2c(s1)-c1ccccc1SC2	0	0	0	0	0	0	-	-	-	-	-	-
O=C(O)Cn1c(O)c(C=Nc2ccccc2)sc1=S	0	0	-12!	0	0	0	-	-	-	-	0	0	TRPC4 spec 2=0;TRPC4 spec=0;HEK293 MPD ctr 2-1=0;HEK293 MPD ctr-1=0
CC(C)C(O)(C#CCN1CCCC1)c1ccccc1 (stereo not drawn)	0	0	-5.9	0	0	0	0	64%	11%	0	68%	-
COc1cccc2sc3ccc(C#CC4(N)CCCCC4)cc3c(=O)c12	0	0	-9.2	0	0	0	-	-	-	-	57%	0	TRPC4 spec 2=59%;TRPC4 spec=-15%;HEK293 MPD ctr 2-1=0;HEK293 MPD ctr-1=-228%
CC(Cl)C(=O)NC(=O)NC12CC3CC(CC(C3)C1)C2 (stereo not drawn)	0	0	0	0	0	0	-	-	-	-	-	-
O=C(CN1C(=O)NC2NC(=O)NC21)N/N=C/c1ccccc1F (stereo not drawn)	0	0	0	0	0	0	-	-	-	-	-	-
Cc1onc(-c2ccccc2Cl)c1C(=O)Nc1nnc(Cc2ccc(Cl)cc2)s1	0	0	-6.6	0	0	0	-	-	-	-	0	0	TRPC4 spec 2=0;TRPC4 spec=0;HEK293 MPD ctr 2-1=0;HEK293 MPD ctr-1=0
CCN(CC)CCOC(=O)C1(C2CCCCC2)CCCCC1	0	0	-6.15	0	0	0	182.5%	77.0%	40.5%	0	76.5%	-
CCCN(CCC)CCCNC(=S)Nc1ccc2nc(N3CCCC3)cc(C)c2c1	0	0	-8	0	0	0	-	-	-	-	0	0	TRPC4 spec 2=0;TRPC4 spec=-15%;HEK293 MPD ctr 2-1=19%;HEK293 MPD ctr-1=-166%
CCCN(CCC)CCCNc1ccc(C(=O)Nc2cccc(OC)c2)cc1[N+](=O)[O-]	0	0	-7.3	0	0	0	-	-	-	-	0	0	TRPC4 spec 2=55%;TRPC4 spec=-18%;HEK293 MPD ctr 2-1=0;HEK293 MPD ctr-1=0
COc1ccccc1C(=O)NCC1CCN(c2ccc(S(=O)(=O)N3CCOCC3)cc2)CC1	0	0	-6.87	0	0	0	-	-	-	-	55.4%	0	TRPC4 spec 2=0;TRPC4 spec=8.9%;HEK293 MPD ctr 2-1=10.0%;HEK293 MPD ctr-1=5.1%
CC(=O)c1cn(N2CCCCC2)c(=O)[nH]c1=O	0	0	0	0	0	0	-	-	-	-	-	-
Cc1ccc(O)c(C2=Nc3ccccc3C2(C)C)c1	0	0	0	0	0	0	-	-	-	-	-	-
O=C1Nc2ccccc2OC1CC(=O)N1CCN(c2cccc(C(F)(F)F)c2)CC1 (stereo not drawn)	0	0	-9.7	0	0	0	-	-	-	-	0	0	TRPC4 spec 2=0;TRPC4 spec=0;HEK293 MPD ctr 2-1=0;HEK293 MPD ctr-1=0
CCOC(=O)N1CCC(N2Cc3cccc(C(=O)NCc4ccc(OC)cc4)c3C2=O)CC1	0	0	-7.7	0	0	0	-	-	-	-	0	0	TRPC4 spec 2=0;TRPC4 spec=0;HEK293 MPD ctr 2-1=0;HEK293 MPD ctr-1=0
CC(=O)c1ccc(NC(=O)Nc2ccncc2)cc1	0	43	-5.2	0	0	-6	-142%	74%	-12%	52%	48%	0
O=C(NCC(c1ccco1)N1CCCC1)c1ccc(Cl)cc1 (stereo not drawn)	0	0	0	0	0	0	-	-	-	-	-	-
CN(Cc1ccccc1)C(=O)CCCn1c(=O)c2cccn2c2cccnc21	0	0	0	0	0	0	-	-	-	-	-	-
COc1ccc(/C=N/Nc2nc3ccccc3[nH]2)cc1OC	0	0	-5.16	0	0	0	-101.0%	0	-18.5%	50.5%	59.0%	0
CC(C)C(O)(C#CCN1CCCCC1)c1ccccc1 (stereo not drawn)	0	0	-6.6	0	0	0	-	-	-	-	71%	-	TRPC4 spec 2=0;TRPC4 spec=4.9%;HEK293 MPD ctr 2-1=-61%;HEK293 MPD ctr-1=7.8%
Cc1cccc(NS(=O)(=O)c2ccc(C(=O)NCCCN3CCCC3=O)cc2)c1C	0	0	0	0	0	0	-	-	-	-	-	-
CC(C)N(C(=O)CSc1nnc(-c2ccc3c(c2)OCO3)n1C)C(C)C	0	0	0	0	0	0	-	-	-	-	-	-
O=C(NCc1ccccc1Cl)c1nnc(CS(=O)(=O)c2ccccc2)o1	0	0	0	0	0	0	-	-	-	-	-	-
SMILES	TRPC6 activator	TRPC4 act	TRPC6 inhibitor	Kir21 block	TRPC4 potent	TRPC4 inh	HEK293 MPD ctr-2	HEK293 MPD ctr 2-2	TRPC4 ctr mod	TRPC4 ctr inh 2	TRPC6 block conf	TRPC6 act confirm	others
COc1ccc(-c2csc3nc(C)nc(N4CCN(C(C)=O)CC4)c23)cc1OC	0	0	0	0	0	0	-	-	-	-	-	-
O=C(CCCc1ccccc1)NCc1ccc(F)cc1	0	0	0	0	0	0	-	-	-	-	-	-
Cc1ccc(C(=O)OCC(=O)N(CCc2ccccc2)Cc2ccccc2)cc1S(=O)(=O)N1CCOCC1	0	0	0	0	0	0	-	-	-	-	-	-
CCN(CC)CCSc1nnc2c3ccccc3n(Cc3ccccc3)c2n1	0	0	-8.24	0	0	0	-	-	-	-	65.9%	0	TRPC4 spec 2=21.0%;TRPC4 spec=11.9%;HEK293 MPD ctr 2-1=0;HEK293 MPD ctr-1=-230.0%
COC(=O)C(=O)/C=C(\O)c1c(C)cc(C)cc1C	0	0	0	0	0	0	-	-	-	-	-	-
O=C(O)c1cccc(Nc2nc(-c3cc4ccccc4oc3=O)cs2)c1	0	0	0	0	0	0	-	-	-	-	-	-
O=C(CCn1c(=S)[nH]c2cc3c(cc2c1=O)OCO3)NCc1ccccc1Cl	0	0	0	0	0	0	-	-	-	-	-	-
O=C(Nc1ncccc1O)c1cccc(S(=O)(=O)NCc2ccccc2)c1	0	0	0	0	0	0	-	-	-	-	-	-
Cc1ccc(C(=O)N2CCN(S(=O)(=O)c3ccc(C(C)C)cc3)CC2)s1	14.7	0	-12.5	0	0	0	0	0	0	0	0	0
COc1ccc(OC)c2c(N3CCN(C)CC3)cc(C(F)(F)F)nc12	0	0	0	0	0	0	-	-	-	-	-	-
